B2AR ag – activates human beta-2 adrenergic receptor causing internalization | P07550 | Am2.2-beta2AR cells, FAP receptor internalization, flow cytometry | response, % (concentration not given with the values) | 340,000 compounds, 0.43% hits;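 active = response above a set limit, near 3 SD of response in nonfluorescent compounds, cut at about 42% in these data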
Target sequence (P07550 whole entry, looked up): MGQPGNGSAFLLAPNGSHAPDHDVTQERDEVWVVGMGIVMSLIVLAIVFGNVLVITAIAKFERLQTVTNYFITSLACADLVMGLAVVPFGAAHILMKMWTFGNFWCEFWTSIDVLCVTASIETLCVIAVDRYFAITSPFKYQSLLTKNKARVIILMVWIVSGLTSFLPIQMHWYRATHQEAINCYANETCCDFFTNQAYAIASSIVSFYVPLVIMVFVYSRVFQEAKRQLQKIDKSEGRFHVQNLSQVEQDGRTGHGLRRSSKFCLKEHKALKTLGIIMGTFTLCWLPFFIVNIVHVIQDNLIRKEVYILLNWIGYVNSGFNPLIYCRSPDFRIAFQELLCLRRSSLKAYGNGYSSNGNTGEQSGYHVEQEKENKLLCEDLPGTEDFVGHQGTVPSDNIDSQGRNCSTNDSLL
V-ATPase pH – regulators of yeast V-ATPase proton transport. S. cerevisiae, pHLuorin cytosolic pH fluorescence. response, % at 10 µM. 350,000 compounds, 0.37% hits; in the data active = response mostly above about 7.3%, no sharp cut-off; inactive = mostly below about 5.4%; also: actives read high
MPTP inh – blocks calcium-induced mitochondrial swelling; AID 602449; isolated mouse mitochondria, Ca2+ swelling absorbance, 30 min; 360,000 compounds, 1.4% hits; inhibition, % at 10 µM;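 active = inhibition of 50% or more, scaled per plate between neutral and stimulator controls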
Granule exo inh – lytic granule exocytosis inhibition | TALL-104 LAMP-1 surface exposure, flow cytometry; cells stimulated with thapsigargin and PMA | inhibition, % at 10 µM | 360,000 compounds, 0.66% hits | AID 651702;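 active = inhibition above about 55%, limit read from the data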
T cell HTS – modulates CD8 T cell binding to vesicles. 2C CD8+ T cell-vesicle binding, flow cytometry; stronger effect = lower value. response (vesicle binding), % at 7 µM. 330,000 compounds, 0.068% hits. AID 2052;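 active = response, share of CD8 T cells binding vesicles, and their 90th percentile fluorescence all below set limits, cut at about 80% in these data, passing the limit was not always enough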;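 also: values below 100% mean blocked vesicle binding to the CD8+ T cells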
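material = purified 2C TCR transgenic mouse naive CD8+ T cells | controls = Unloaded micro-vesicles (low), QL9 vesicles with 0.7% DMSO (high) | detection = cytometric PE anti-B7-1 and Alexa647 anti-CD8 signals after 1% paraformaldehyde fixation | incubation = binding step 1.5 h, 37 °C, antibody labelling 20 min, ice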
rCAG binder – r(CAG) repeat RNA binding; AID 651821; 370,000 compounds, 1.3% hits; inhibition, % at 3 µM; TO-PRO-1 dye displacement fluorescence;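 active = inhibition above the plate cutoff, the mean of all test compounds on that plate plus 3 SD, cut at about 35% in these data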;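 also: higher means more dye released from RNA so lower well fluorescence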
V-ATPase pH SP – modulates yeast V-ATPase proton transport; shares compounds with V-ATPase pH; S. cerevisiae pHLuorin cytosolic pH; response, % at 10 µM; 980 compounds, 2% hits; AID 602197; in the data active = response above about 24%
A number is an active result; – = inactive; · = no result shown. Most compounds without a hit are left out; they make up all but 3.8% or so of the library.

SMILES	B2AR ag	V-ATPase pH	MPTP inh	Granule exo inh	T cell HTS	rCAG binder	V-ATPase pH SP
COc1cccc(N2C(=O)/C(=C\c3cccs3)NC2=S)c1	–	21	–	–	–	–	–
CCn1c(Cc2cccs2)nnc1SCC(=O)Nc1cccc2ccccc12	·	·	·	·	·	–	·
COc1ccc(Nc2nnc(C)c(=O)[nH]2)c(OC)c1	–	11	–	–	–	–	–
COC(=O)[C@]12C[C@H](CC(=O)NCCc3ccccc3OC)C(=O)N(CCC3=CCCCC3)C1=C[C@H](COCc1ccccc1)O[C@@H]2C	·	·	·	·	·	–	·
Cc1ccccc1NC(=O)N(CCc1nc2ccccc2[nH]1)Cc1ccccc1	–	12	–	–	–	–	–
Cc1ccc(CN2CCNC(=O)C2CC(=O)N(C)CCc2ccccc2)cc1 (stereo not drawn)	–	11	–	–	–	–	–
COC(=O)c1ccccc1NC(=O)CN1CCCCC1	–	12	–	–	–	–	–
O=C(Nc1cccnc1)Nc1ccccc1Cl	–	–	–	–	–	–	·
C=CCN1C(=O)/C(=C2/Sc3ccccc3N2CC)SC1=S	–	–	–	–	–	–	·
CSc1ccccc1NC(=O)Nc1cccc(F)c1	–	–	–	–	–	–	·
c1ccc(COCCCn2cc(-c3ccccc3)nn2)cc1	–	10.4	–	–	–	–	–
O=C(CSc1nnc(-c2ccccc2)n1-c1ccc(Cl)cc1)c1ccc(Cl)cc1	·	·	·	·	·	–	·
CCOc1ccc(-n2c(SCC(=O)NCc3ccco3)nc3c([nH]c4ccccc43)c2=O)cc1	–	10.0	–	–	–	–	–
COc1ccc(NC(=O)Nc2nnc(C(C)(C)C)s2)cc1	–	–	–	–	–	–	·
C=CCN1C(=O)[C@@H](CC(=O)NCc2ccc(C)o2)[C@]2(C(=O)OC)CCCCC=C12	·	·	·	·	·	–	·
COc1ccc(-c2nnc(NC(=O)c3ccccc3C)o2)cc1	–	11.8	–	–	–	–	–
CCNc1nnc(CCn2nc(C)c(Br)c2C)s1	–	18	–	–	–	–	–
O=C(NC(Cc1ccccc1)C(=O)N1CCN(c2ccccn2)CC1)c1ccco1 (stereo not drawn)	–	12.2	–	–	–	–	–
CCOC(=O)Cn1cc(CN2C(C(=O)OC)CN(C3CCCC3)CCS2(=O)=O)nn1 (stereo not drawn)	·	·	·	·	·	–	·
N#Cc1ccc(NC(=O)OC2CC3CC2[C@H]2CCCCN2C3)cc1 (stereo partly drawn)	·	·	·	·	·	–	·
CC(=O)c1c(C)[nH]c(C(=O)NCc2cccc(Cl)c2)c1C	–	9.6	–	–	–	–	–
CCOc1ccc(NC(=O)CSc2nc(N3CCOCC3)nc(N3CCOCC3)n2)cc1	–	8.7	–	–	–	–	–
COC(=O)[C@]12C[C@H](CC(=O)NCCCCc3ccccc3)C(=O)N(Cc3ccc(Cl)cc3Cl)C1=C[C@H](COCc1ccccc1)O[C@@H]2C	·	·	·	·	·	–	·
C[C@@H]1CN([C@@H](C)CO)S(=O)(=O)c2ccc(Br)cc2O[C@H]1CN(C)C(=O)c1ccccc1	·	69.1	–	–	·	–	–
CS(=O)(=O)Nc1ccccc1C(=O)Nc1cccc(Cl)c1	–	–	–	–	–	–	·
SMILES	B2AR ag	V-ATPase pH	MPTP inh	Granule exo inh	T cell HTS	rCAG binder	V-ATPase pH SP
COn1c(SCc2cccc(Cl)c2)nc2ccccc2c1=O	–	15	–	–	–	–	–
Cc1c(OC(C)C(=O)NCC(O)c2ccccc2)ccc2c3c(c(=O)oc12)CCCC3 (stereo not drawn)	–	10	–	–	–	–	–
COc1cc(/C=N/NC(=O)CN2CCOCC2)ccc1OCc1ccccc1	–	–	–	–	–	–	·
CCCCNC(=O)C[C@H]1C[C@@]2(C(=O)OC)C(=C[C@H](COCc3ccccc3)O[C@@H]2C)N(Cc2ccco2)C1=O	·	·	·	·	·	–	·
CC(C)c1ccc(NC(=O)/C(C#N)=C/c2ccncc2)cc1	–	13	–	–	–	–	–
Nc1nnc(SCCCC(=O)c2ccc(F)cc2)s1	–	–	–	–	–	–	–
CCOC(=O)N=Nc1c2ccccc2c2nc3no[nH]c3nc12	–	21.8	–	–	·	–	117.8
CCc1ccc(/C(C)=N/NC(=O)CNC(=O)/C=C/c2ccco2)cc1	–	25	–	–	–	·	–
O=[N+]([O-])c1ccc2c(c1)-c1ccccc1C2=NO	–	20	–	–	·	–	119
Cc1cccc(C(=O)Nc2ccnc(-c3ccncc3)n2)c1	–	8.5	–	–	–	–	–
O=C(O)CCc1ccc(-c2ccc(Br)cc2)n1-c1ccc(O)cc1	–	12	–	–	–	–	–
O=C(CSc1nc2ccccc2o1)NN=C/C=C/c1ccccc1	·	·	·	·	·	–	·
C=CCN1[C@H](CC(C)C)COc2cc(F)ccc2S1(=O)=O	·	·	·	·	·	–	·
COC(=O)[C@]12C[C@H](CC(=O)NCCCN3CCCC3=O)C(=O)N(Cc3cccc4ccccc34)C1=C[C@H](C(C)(C)C)O[C@@H]2C	·	·	·	·	·	–	·
CCCC(C)C(=O)NC1CCCCN(Cc2ccc(C)cc2)C1=O (stereo not drawn)	·	·	·	·	·	–	·
O=C(NNC(=O)c1ccc2ccccc2c1)c1cccc(Br)c1	–	–	–	–	·	–	·
COc1cc(OC)cc(-c2c(-c3cccs3)c3cc(-c4ccc(CN5CCOCC5)cc4)ccc3n2C)c1	–	7.8	–	–	–	–	–
COc1ccc(-c2nc3ccccc3c(=O)n2NC(=O)Cc2ccccc2)cc1	–	9.8	–	–	–	–	–
COc1ccccc1CNC(=O)c1oc2ccc(S(=O)(=O)N3CCCC3)cc2c1C	–	7.2	–	–	–	·	–
CC(CN1CCOCC1)OC(=O)Cc1ccc(Cl)cc1 (stereo not drawn)	–	11	–	–	–	–	–
O=S1(=O)C=C(SCCN2CCCCC2)c2ccccc21	–	–	–	63.1	–	–	–
C#CCN(Cc1ccco1)C(=O)c1nnc2c3cc(OC)ccc3n(S(=O)(=O)c3ccc(OC)cc3)c2n1	·	·	·	·	·	–	·
CCOC(=O)c1cccc(C(=O)OCC)n1	–	–	–	–	–	–	–
COc1cccc(NC(=O)c2ccccc2-c2ccccc2)c1	–	8.8	–	–	–	–	–
CN(C)C(=O)NCCCC#Cc1ccccc1	·	·	·	·	·	–	·
SMILES	B2AR ag	V-ATPase pH	MPTP inh	Granule exo inh	T cell HTS	rCAG binder	V-ATPase pH SP
CCCNC(=O)CCCN1C(=O)c2ccccc2Sc2ncccc21	–	9.0	–	–	–	–	–
CC(=O)O[C@H]1CC[C@@]2(C)C(=CC[C@H]3[C@@H]4CC[C@H](C(C)=O)[C@@]4(C)CC[C@@H]32)C1	–	–	–	–	–	–	·
CCN1/C(=C/c2cc[n+](CCCS(=O)(=O)[O-])c3ccccc23)Sc2ccccc21	–	–	–	–	–	–	·
CC(=O)C1=CCC(c2cccs2)N(S(=O)(=O)c2ccc(C)cc2)C1 (stereo not drawn)	·	·	–	–	·	–	·
CS(=O)(=O)N1CCCC(C(=O)Nc2ccccc2)C1 (stereo not drawn)	–	12	–	–	–	–	–
CCOc1ccc(C=NNc2ccc(S(=O)(=O)Nc3ccccc3C(=O)O)cc2[N+](=O)[O-])cc1OC	–	–	–	–	–	·	·
